From ChEMBL document CHEMBL1121484, “Thrombin inhibitors. 2. Amide derivatives of N alpha-substituted L-arginine” (J Med Chem, 1980)
pIC50: −log10 of the molar value.

Each compound was assayed against Prothrombin (Bos taurus, UniProt P00735) (assay: Bovine thrombin concentration at which clotting time was prolonged 2x over the control.). Settings: read-out: I50.
Format: functional
Method in brief: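 Clotting assay at 25 °C. The read-out was the time from thrombin addition to clot formation.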

pIC50	Structure (SMILES)
4.77	CN(C)c1cccc2c(S(=O)(=O)NC(CCCNC(=N)N)C(=O)N3CCCc4ccccc43)cccc12 (stereo unspecified)
6.52	CCC1CCN(C(=O)C(CCCNC(=N)N)NS(=O)(=O)c2ccc3c(c2)Cc2ccccc2O3)CC1 (stereo unspecified)
5.70	CN(C)c1cccc2c(S(=O)(=O)NC(CCCNC(=N)N)C(=O)N3CCSCC3)cccc12 (stereo unspecified)
4.00	CN(C)c1cccc2c(S(=O)(=O)NC(CCCN=C(N)N)C(=O)N3CCC(c4ccccc4)CC3)cccc12 (stereo unspecified)
6.52	CC1CCN(C(=O)C(CCCN=C(N)N)NS(=O)(=O)c2cccc3c(N(C)C)cccc23)CC1 (stereo unspecified)
6.30	CCC1CCN(C(=O)C(CCCN=C(N)N)NS(=O)(=O)c2cccc3c2CCCC3)CC1 (stereo unspecified)
5.22	CCC1CCN(C(=O)C(CCCNC(=N)N)NS(=O)(=O)c2cccc3c(C#N)cccc23)CC1 (stereo unspecified)
4.82	CCC1CCN(C(=O)C(CCCNC(=N)N)NS(=O)(=O)c2ccc3c(c2)CCCO3)CC1 (stereo unspecified)
3.30	CN(C)c1cccc2c(S(=O)(=O)NC(CCCNC(=N)N)C(=O)NC3CC3)cccc12 (stereo unspecified)
6.00	CCC1CCN(C(=O)C(CCCN=C(N)N)NS(=O)(=O)c2cccc3ccc(C)cc23)CC1 (stereo unspecified)
6.82	CCC1CCN(C(=O)C(CCCNC(=N)N)NS(=O)(=O)c2ccc3c(c2)Oc2ccccc2O3)CC1 (stereo unspecified)
6.00	CCC1CCN(C(=O)C(CCCNC(=N)N)NS(=O)(=O)c2cccc3ccccc23)CC1 (stereo unspecified)
6.22	CN(C)c1cccc2c(S(=O)(=O)NC(CCCNC(=N)N)C(=O)N3CCOCC3)cccc12 (stereo unspecified)
5.70	CCC1CCN(C(=O)C(CCCN=C(N)N)NS(=O)(=O)c2ccc(OC)c3ccccc23)CC1 (stereo unspecified)
5.70	CCCCN(C)C(=O)C(CCCNC(=N)N)NS(=O)(=O)c1cccc2c(N(C)C)cccc12 (stereo unspecified)
5.19	N=C(N)NCCCC(NS(=O)(=O)c1cccc2c1CCCC2)C(=O)N1CCOCC1 (stereo unspecified)
6.52	CCC1CCN(C(=O)C(CCCN=C(N)N)NS(=O)(=O)c2cccc3c(N(CC)CC)cccc23)CC1 (stereo unspecified)
4.70	CCC1CCN(C(=O)C(CCCN=C(N)N)NS(=O)(=O)c2ccc3ccc(=O)oc3c2)CC1 (stereo unspecified)
6.15	CCc1ccc2cc(S(=O)(=O)NC(CCCNC(=N)N)C(=O)N3CCC(CC)CC3)ccc2c1 (stereo unspecified)
5.22	CCC1CCN(C(=O)C(CCCN=C(N)N)NS(=O)(=O)c2ccc3ccc(O)cc3c2)CC1 (stereo unspecified)
6.00	CCC1CCN(C(=O)C(CCCN=C(N)N)NS(=O)(=O)c2ccc3ccccc3c2)CC1 (stereo unspecified)
4.70	CC1CN(C(=O)C(CCCN=C(N)N)NS(=O)(=O)c2cccc3c(N(C)C)cccc23)CC(C)O1 (stereo unspecified)

pIC50	Structure (SMILES)
5.30	CCC1CCN(C(=O)C(CCCNC(=N)N)NS(=O)(=O)c2ccc3c(c2)OCCCO3)CC1 (stereo unspecified)
4.40	CN(C)c1cccc2c(S(=O)(=O)NC(CCCNC(=N)N)C(=O)NCC3CCCCC3)cccc12 (stereo unspecified)
5.15	N=C(N)NCCCC(NS(=O)(=O)c1ccc2c(c1)CCCC2)C(=O)N1CCCC1 (stereo unspecified)
5.40	COCCNC(=O)C(CCCNC(=N)N)NS(=O)(=O)c1cccc2c(N(C)C)cccc12 (stereo unspecified)
4.22	COCCCNC(=O)C(CCCNC(=N)N)NS(=O)(=O)c1cccc2c(N(C)C)cccc12 (stereo unspecified)
6.10	CCC1CCN(C(=O)C(CCCN=C(N)N)NS(=O)(=O)c2ccc3cc(OC(C)C)ccc3c2)CC1 (stereo unspecified)
6.00	CN(C)c1cccc2c(S(=O)(=O)NC(CCCN=C(N)N)C(=O)N3CCCCCCC3)cccc12 (stereo unspecified)
5.89	CC1CCCCN1C(=O)C(CCCN=C(N)N)NS(=O)(=O)c1cccc2c(N(C)C)cccc12 (stereo unspecified)
6.00	CCc1cc2cc(S(=O)(=O)NC(CCCN=C(N)N)C(=O)N3CCC(CC)CC3)ccc2oc1=O (stereo unspecified)
6.15	CCC1CCN(C(=O)C(CCCNC(=N)N)NS(=O)(=O)c2ccc3c(c2)CCCC3)CC1 (stereo unspecified)
6.40	CCC1CCN(C(=O)C(CCCN=C(N)N)NS(=O)(=O)c2ccc3ccc(C)cc3c2)CC1 (stereo unspecified)
6.00	CC(C)C1CCN(C(=O)C(CCCN=C(N)N)NS(=O)(=O)c2cccc3c(N(C)C)cccc23)CC1 (stereo unspecified)
4.30	CCCCN(C)C(=O)C(CCCNC(=N)N)NS(=O)(=O)c1ccc2ccccc2c1 (stereo unspecified)
6.00	CN(C)c1cccc2c(S(=O)(=O)NC(CCCNC(=N)N)C(=O)N3CCc4ccccc43)cccc12 (stereo unspecified)
5.70	CN(C)c1cccc2c(S(=O)(=O)NC(CCCNC(=N)N)C(=O)N3CCCCCCCC3)cccc12 (stereo unspecified)
4.00	N=C(N)NCCCC(NS(=O)(=O)c1cccc2ccccc12)C(=O)N1CCC(c2ccccc2)CC1 (stereo unspecified)
6.52	COc1cccc2c(S(=O)(=O)NC(CCCN=C(N)N)C(=O)N3CCC(C)CC3)cccc12 (stereo unspecified)
4.30	CCCCN(CC)C(=O)C(CCCN=C(N)N)NS(=O)(=O)c1cccc2c(N(C)C)cccc12 (stereo unspecified)
5.70	CN(C)c1cccc2c(S(=O)(=O)NC(CCCNC(=N)N)C(=O)N3CCC(C(C)(C)C)CC3)cccc12 (stereo unspecified)
5.70	CCC1CCN(C(=O)C(CCCN=C(N)N)NS(=O)(=O)c2cccc3c(Cl)cccc23)CC1 (stereo unspecified)
6.30	CCC1CCN(C(=O)C(CCCN=C(N)N)NS(=O)(=O)c2ccc3cc(C)ccc3c2)CC1 (stereo unspecified)
5.10	CN(C)c1cccc2c(S(=O)(=O)NC(CCCN=C(N)N)C(=O)N3CCC(C)(C)CC3)cccc12 (stereo unspecified)

pIC50	Structure (SMILES)
7.00	CCOc1cccc2c(S(=O)(=O)NC(CCCNC(=N)N)C(=O)N3CCC(CC)CC3)cccc12 (stereo unspecified)
7.12	COc1ccc2cc(S(=O)(=O)NC(CCCN=C(N)N)C(=O)N3CCC(C)CC3)cc(OC)c2c1 (stereo unspecified)
4.82	CCCNC(=O)C(CCCN=C(N)N)NS(=O)(=O)c1cccc2c(N(C)C)cccc12 (stereo unspecified)
5.15	CN(Cc1ccccc1)C(=O)C(CCCN=C(N)N)NS(=O)(=O)c1cccc2c(N(C)C)cccc12 (stereo unspecified)
4.30	CCCCN(C)C(=O)C(CCCN=C(N)N)NS(=O)(=O)c1cccc2ccccc12 (stereo unspecified)
5.30	CCCCNC(=O)C(CCCN=C(N)N)NS(=O)(=O)c1ccc2c(c1)CCCC2 (stereo unspecified)
7.00	CCC1CCN(C(=O)C(CCCNC(=N)N)NS(=O)(=O)c2cc(OC)c3cc(OC)ccc3c2)CC1 (stereo unspecified)
7.00	COc1ccc2ccc(S(=O)(=O)NC(CCCN=C(N)N)C(=O)N3CCC(C)CC3)cc2c1 (stereo unspecified)
6.52	CCC1CCN(C(=O)C(CCCNC(=N)N)NS(=O)(=O)c2ccc3c(c2)oc2ccccc23)CC1 (stereo unspecified)
5.00	N=C(N)NCCCC(NS(=O)(=O)c1cccc2ccccc12)C(=O)N1CCCCCC1 (stereo unspecified)
6.40	CCC1CCN(C(=O)C(CCCN=C(N)N)NS(=O)(=O)c2ccc3ccccc3c2OC)CC1 (stereo unspecified)
6.00	CCCC1CCN(C(=O)C(CCCN=C(N)N)NS(=O)(=O)c2cccc3c(N(C)C)cccc23)CC1 (stereo unspecified)
5.40	COC1CCN(C(=O)C(CCCN=C(N)N)NS(=O)(=O)c2cccc3c(N(C)C)cccc23)CC1 (stereo unspecified)
4.00	CCCCCCCNC(=O)C(CCCNC(=N)N)NS(=O)(=O)c1cccc2c(N(C)C)cccc12 (stereo unspecified)
5.30	CCOCCNC(=O)C(CCCN=C(N)N)NS(=O)(=O)c1cccc2c(N(C)C)cccc12 (stereo unspecified)
6.00	CC1CCN(C(=O)C(CCCNC(=N)N)NS(=O)(=O)c2cccc3c2CCCC3)CC1 (stereo unspecified)
6.70	CCC1CCN(C(=O)C(CCCNC(=N)N)NS(=O)(=O)c2cccc3c2oc2ccccc23)CC1 (stereo unspecified)
6.22	CC1CCN(C(=O)C(CCCN=C(N)N)NS(=O)(=O)c2ccc3c(c2)CCCC3)CC1 (stereo unspecified)
6.82	COc1cc2ccc(S(=O)(=O)NC(CCCN=C(N)N)C(=O)N3CCC(C)CC3)cc2cc1OC (stereo unspecified)
4.30	CN(C)c1cccc2c(S(=O)(=O)NC(CCCN=C(N)N)C(=O)NCc3ccccc3)cccc12 (stereo unspecified)
6.82	CCC1CCN(C(=O)C(CCCN=C(N)N)NS(=O)(=O)c2ccc3cc(OC)c(OC)cc3c2)CC1 (stereo unspecified)
6.17	CN(C)c1cccc2c(S(=O)(=O)NC(CCCNC(=N)N)C(=O)N3Cc4ccccc4C3)cccc12 (stereo unspecified)
